Data: the RNAGym collection of RNA variant scans (doi:10.1126/science.aae0568)
This sample holds only a part of the variants without activity.

B1: tRNA (parent)
chain: GUUCCGUUGGCGUAAUGGUAACGCGUCUCCCUCCUAAGGAGAAGACUGCGGGUUCGAGUCCCGUACGGAACG

Variants of: B1
Assay: yeast fitness relative to wild type (ratio to wild type); higher = fitter; tRNA-Arg(CCU), competitive growth, 37 C, YPD
How it was run: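 A pool of Saccharomyces cerevisiae strains, each with a tRNA-Arg(CCU) gene variant at the native genomic locus, was competed in YPD at 37°C for 24 hours across six parallel replicates. The variants had been chemically synthesised at a 3% per-site mutation rate over 69 sites, and gene amplicons before and after competition were read by 100-nucleotide paired-end sequencing. Darwinian fitness relative to wild type rested on changes in genotype frequencies. Genotypes required ≥ 100 starting reads, and estimates < 0.5 were set to 0.5.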

Variant | yeast fitness
C4A C24G A37G G50C | ≤ 0.5
C4A A15C A43G | ≤ 0.5
C4A C11U C30U G39C C55G | ≤ 0.5
U3G C11G A65U C66U | ≤ 0.5
C4A A40C C49G C60G | ≤ 0.5
U3G C31A G50A G67A | ≤ 0.5
U3G U8A G18C | 0.63
U3G U26A C29A C34A G38A G67C | 0.712
C4A C5U C24G A45U C66U | ≤ 0.5
C4A A20U C30U | ≤ 0.5
U3G C5U G10A C31U G41C A43C | ≤ 0.5
U3G C29A | 0.533
U3G U8C C33U C66A | ≤ 0.5
U3G C22A C24U U35G A45U A65U A70U | ≤ 0.5
C4A A21G G51A A69G | ≤ 0.5
C4A C34G C61A | ≤ 0.5
C4A C31A C33G U47A A65C | 0.627
C4A G6A A21C C24U | 0.562
C4A C5U C22U C34A C49U C62U | ≤ 0.5
C4A C24U G58A C62U | 0.587
C4A C29U G67A | ≤ 0.5
C4A C24G A69U | ≤ 0.5
U3G C33U A42G C61A | 0.538
C4A A57U | 0.714

Variant | yeast fitness
C4A C5G A20C A40U A65C | ≤ 0.5
U3G C24U U28C | 0.599
C4A C24G C61A C66U | ≤ 0.5
C4A C24G G25C A45G C60A | ≤ 0.5
C4A C5U C11G C30A | ≤ 0.5
U3G U26A | 0.944
U3G G25A A45C A69U | 0.814
C4A C29U C30G C49U | ≤ 0.5
C4A C27U C61U | 0.62
U3G U16A A45U A70G | ≤ 0.5
C4A A15C C55U | 0.58
C4A C34G G39C | ≤ 0.5
C4A C34U | 0.666
C4A C34A | 0.817
C4A A14C A70G | ≤ 0.5
C4A A20G G44C A45G C61U | ≤ 0.5
C4A C27G C29G G68U | ≤ 0.5
C4A C11A U13C | 0.605
C4A A20U G23A C66U | ≤ 0.5
U3G C11U U64C | ≤ 0.5
C4A A21G C33U G51C | ≤ 0.5
U3G C5U G10A C55U | ≤ 0.5
U3G C22A G25C C33U | 0.606
C4A C29G C33G A43U | ≤ 0.5

Variant | yeast fitness
U3G C5U U26A G38A C62U A70U | ≤ 0.5
C4A A14G C30G A45G | 0.758
C4A C31A U35C A45U | ≤ 0.5
C4A C5U C27U A37G | ≤ 0.5
C4A C5G C30A | ≤ 0.5
U3G C5U G39C U47A | 0.538
C4A A43U C62U | 0.791
C4A C22A C33A G39C | ≤ 0.5
U3G C11U U19C A20U A42C C49U G56C | ≤ 0.5
C4A A21C A70C | ≤ 0.5
C4A C5A C30A C31U C33A A45U | ≤ 0.5
C4A A14U C31U A40U G41C A45C A69C | 0.599
C4A C5G U19A C46U A69U | 0.574
C4A C33G A45G A70U | ≤ 0.5
C4A C5A A15G U19C | ≤ 0.5
C4A A14U C30A G67C | ≤ 0.5
C4A C5A C34A C46U A65C | ≤ 0.5
C4A C24G C33G G63C | ≤ 0.5
U3G C5U A65U | 0.651
C4A C55A A69C A70U | ≤ 0.5
U3G U8C C61G G63C | ≤ 0.5
U3G C31U | 1
U3G U16C G48U | 0.633
C4A A15G G17A U32C C62A A69U | ≤ 0.5

Variant | yeast fitness
C4A A14U C29U G68A | ≤ 0.5
C4A C30G U59A | 0.528
C4A A40C G41C | ≤ 0.5
C4A C31U A37G G48A U54A C55G A65U | ≤ 0.5
C4A A14U C34G G56C | ≤ 0.5
C4A C46G | 0.847
C4A A21G C27U | 0.686
C4A A15C C27G C62G | ≤ 0.5
U3G C5U A70G | ≤ 0.5
C4A A14C U26C A36G A65U | ≤ 0.5
C4A C5U G58C U64A | 0.572
C4A C30U G38C A42G | ≤ 0.5
C4A A20U A43U | ≤ 0.5
U3G C60A C66U | ≤ 0.5
U3G U35G A40C G48A C60U U64G A65U A69C | ≤ 0.5
C4A C27U C66U | 0.66
C4A C11U A37C | 0.537
C4A A21C G39C C49G | 0.511
U3G G9C C33G C46U | ≤ 0.5
C4A A45C U47A | 0.708
C4A C5U C34U | ≤ 0.5
C4A C5U U8C U64A | ≤ 0.5
C4A C31G A40U | 0.62
C4A C31G A40C | ≤ 0.5

Variant | yeast fitness
U3G C11U U35A G38A C66U | ≤ 0.5
U3G U16A | 0.938
C4A C29U C55U G63A | ≤ 0.5
C4A C33G A57G | 0.576
U3G C11G | 0.556
U3G C11U | 0.748
C4A C27U A37G | 0.566
C4A C66U | 0.862
U3G C30U G48A | ≤ 0.5
C4A C5U U19A C66A | ≤ 0.5
C4A A40U A43U A70U | ≤ 0.5
C4A A15C A70U | ≤ 0.5
C4A A14U | 0.698
C4A A14G | 0.72
U3G U47G C60G | 0.503
C4A C24U | 0.733
C4A C24G | 0.714
C4A C31G G39A G51C | ≤ 0.5
U3G C11U A21U G44C A57U | ≤ 0.5
U3G C30G A40C C46U C49U G68C | ≤ 0.5
C4A G6A A14G C60U | ≤ 0.5
C4A C5G C66U A70G | ≤ 0.5
U3G C33U | 0.691
U3G C5U U26A | ≤ 0.5

Variant | yeast fitness
C4A C49U A65U | ≤ 0.5
C4A C31A G56A | 0.649
C4A C5A U28G C31G U47C A57U A70G | ≤ 0.5
C4A A21G C60U | 0.544
C4A A20G C34G C66U | ≤ 0.5
C4A C27U G39C | 0.632
C4A A70C | 0.993
C4A A21C C22U | 0.651
C4A C31A C33U | ≤ 0.5
C4A A15G | 0.844
C4A C11U C29G C34A G39C | ≤ 0.5
C4A C46G C60G | ≤ 0.5
C4A C5G U8A C30A G67C | ≤ 0.5
U3G U7A G9A | ≤ 0.5
U3G C30U A43U G48C G68C | ≤ 0.5
C4A A20U U32C A43U | ≤ 0.5
U3G C5U G10A G18C C24U A45C | 0.553
U3G C5U U26A A45C U59C | ≤ 0.5
U3G G44C C55G | ≤ 0.5
C4A C5G A36U G63A | ≤ 0.5
C4A C34G C46G G56A | ≤ 0.5
C4A C27U A40U G52C C60G | ≤ 0.5
C4A C22U C60U G67C | 0.519
U3G U53G | 0.587

Variant | yeast fitness
C4A A57C C62U | ≤ 0.5
U3G U8C | 0.681
U3G C55A | 0.644
C4A C22A A69U | 0.528
U3G G6A G17C C31G | ≤ 0.5
U3G U26A A70C | 1.27
U3G C24A G58A | ≤ 0.5
U3G U28G | 0.661
U3G C34G C62U | ≤ 0.5
U3G U35C A43U U54A A57C | ≤ 0.5
C4A C27G C34G A37U U64A | ≤ 0.5
C4A C22G C33U A40U U59A | ≤ 0.5
C4A C33U A65C | ≤ 0.5
U3G C11U U19C A20U A42C A65C A69U | 0.537
C4A C5A C66A A69C | ≤ 0.5
C4A C5U C22U C49U | ≤ 0.5
U3G C24U C31U | 0.793
C4A A20G G44C A45G | 0.506
U3G U8A C31A C49A | ≤ 0.5
U3G U13C C33A A42U C49U C55A | ≤ 0.5
C4A C22G C29U | 0.556
C4A A21U G52A | ≤ 0.5
U3G U8C A70C | 0.59
